Reference: ChEMBL document CHEMBL4834396, “Molecular Recognition and Imaging of Human Telomeric G-Quadruplex DNA in Live Cells: A Systematic Advancement of Thiazole Orange Scaffold To Enhance Binding Specificity and Inhibition of Gene Expression” (J Med Chem, 2021)
Activity calls are given as the source filed them. No cut-off for these calls is given here.

Experiments:
[1] = Water solubility of compound at 25 degreeC; assay type: physicochemical
Method in brief: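 Solubility in water measured at 25 °C.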

Quadruplex DNA [2] = experiment: Binding affinity to c-myc promoter G-quadruplex DNA Pu22 (unknown origin) assessed as equilibrium binding constant at 5 uM at 25 degreeC by […]; assay type: nucleic-acid assay
Method in brief: (§1)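 Fluorescence titration: ligand 5 μM in 10 mM Tris-HCl pH 7.4 with 60 mM KCl, nucleic acid added until saturation, 25 °C. Keq from nonlinear fit of F/F0 to an independent-site model.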

Quadruplex DNA [3] = experiment: Binding affinity to telomeric Htg24 G-quadruplex DNA (unknown origin) assessed as equilibrium binding constant at 5 uM at 25 degreeC by […]; assay type: nucleic-acid assay; method in brief: as §1
Quadruplex DNA [4] = experiment: Binding affinity to telomeric Telo21 G-quadruplex DNA (unknown origin) assessed as equilibrium binding constant at 5 uM at 25 degreeC by […]; assay type: nucleic-acid assay
Method in brief: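 Fluorescence titration: ligand at 5 μM in 10 mM Tris-HCl, pH 7.4, with 60 mM KCl, 25 °C. DNA was added slowly until saturation. Keq was obtained by nonlinear fitting of F/F0 to an independent-site model.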

DNA = experiment: Binding affinity to ds26 DNA (unknown origin) assessed as equilibrium binding constant at 5 uM at 25 degreeC by […]; assay type: nucleic-acid assay; method in brief: as §1
HeLa [5] = experiment: Induction of cellular senescence in human HeLa cells assessed as positive SA-beta-Gal cells at 0.5 to 4 uM incubated for 18 days by inverted fluorescence microscopic analysis; assay type: functional, cell-based; conditions: dose 0.5-4 µM, time 18.0 day
Method in brief: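 HeLa cells were exposed to compound for 18 days, with drug-containing medium replaced every three days. Cells were then fixed 15 min at room temperature and stained for β-galactosidase at 37 °C overnight. Stained cells were examined under an inverted microscope.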

HeLa [6] = experiment: Downregulation of hTERT mRNA expression in human HeLa cells at 5 to 20 uM by qRT-PCR analysis; assay type: functional, cell-based; conditions: dose 5-20 µM
Method in brief: (§2)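 HeLa cells were treated with graded compound concentrations, then incubated 36 h. RNA was extracted with Trizol/chloroform, reverse transcribed and quantified by qRT-PCR. GAPDH served as internal control, with relative expression by the ΔΔCt method; three independent experiments, mean ± SD.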

Quadruplex DNA [7] = experiment: Stabilization of telomeric Htg24 G-quadruplex DNA (unknown origin) assessed as inhibition of DNA amplification at 20 uM by PCR analysis; assay type: nucleic-acid assay
Method in brief: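 Taq polymerase stop assay: Htg24 or its non-G4 mutant template (5 μM) with 2 μM of each oligomer, […] and ligand at 0–20 μM. Cycling was 94 °C for 5 min, then 30 cycles of 94/56/72 °C at 30 s each. Products were resolved on 15% PAGE and stained with SYBR Gold.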

Quadruplex DNA [8] = experiment: Displacement of 2-((E)-4-(Dimethylamino)styryl)-1-methyl-4-((Z)-(3-(3-morpholinopropyl)benzo[d]thiazol-2(3H)-ylidene)methyl)quinolin-1-ium iodide from telomeric Htg24 G4 quadruplex DNA in human U87 cells assessed as decrease in fluorescence intensity at 5 to 20 uM by competition binding assay; assay type: cell-based; conditions: dose 5-20 µM
Method in brief: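 Live U87 cells were stained with probe at 5 μM plus DAPI and co-treated with BRACO19 at 5, 10, 15 or 20 μM. Confocal imaging used excitation at 488 or 571 nm for the probe and 402 nm for DAPI. Nuclear spot intensity was compared across concentrations.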

HeLa [9] = experiment: Downregulation of hTERC mRNA expression in human HeLa cells at 5 to 20 uM by qRT-PCR analysis; assay type: functional, cell-based; conditions: dose 5-20 µM; method in brief: as §2
PC-3 = experiment: Antiproliferative activity against human PC-3 cells assessed as reduction in cell viability […] by MTT assay; assay type: functional, cell-based
U-87 MG = experiment: Antiproliferative activity against human U87 cells assessed as reduction in cell viability […] by MTT assay; assay type: functional, cell-based, U-87MG ATCC
Quadruplex DNA [10] = experiment: Binding affinity to telomeric Htg24 G-quadruplex DNA (unknown origin) assessed as stroke shift under at 480 to 483 nm at pH 7.4 by spectrophotometric method
MCF7 = experiment: Antiproliferative activity against human MCF7 cells assessed as reduction in cell viability […] by MTT assay; assay type: functional, cell-based
rRNA = experiment: Binding affinity to rRNA (unknown origin) assessed as equilibrium binding constant at 5 uM at 25 degreeC […]; assay type: nucleic-acid assay; method in brief: as §1
Quadruplex DNA [11] = experiment: Binding affinity to telomeric Htg24 G-quadruplex DNA (unknown origin) assessed as emission wavelength at 480 to 483 nm at pH 7.4 by spectrophotometric method; assay type: nucleic-acid assay
Quadruplex DNA [12] = experiment: Binding affinity to telomeric Htg24 G-quadruplex DNA (unknown origin) assessed as fluorescence quantum yield by fluorescence spectrophotometric method; assay type: nucleic-acid assay
Method in brief: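 Fluorescence quantum yield determined against fluorescein (Φ = 0.95) in 1% NaOH ethanol. Five increasing ligand concentrations added to fixed DNA, with absorbance and emission recorded for each.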

16HBE14o- = experiment: Cytotoxicity against human 16HBE14o- cells assessed as cell viability incubated for 48 hrs by MTT assay; assay type: cell-based; conditions: 36 h, in the assay text read “36 hrs” for “48 hrs”
Method in brief: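 Cells were plated and grown 48 h at 37 °C, 5% CO2, in DMEM with 10% FBS. They were then given graded ligand concentrations for 36 h and treated with MTT (5 mg/ml) for 4 h in the dark. Formazan was dissolved in DMSO and absorbance read at 577 nm. IC50 was taken from a sigmoidal dose–response fit; three independent experiments.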

HeLa [13] = experiment: Antiproliferative activity against human HeLa cells assessed as reduction in cell viability […] by MTT assay; assay type: functional, cell-based
HepG2 = experiment: Antiproliferative activity against human HepG2 cells assessed as reduction in cell viability […] by MTT assay; assay type: functional, cell-based

Structure (SMILES)	solubility [1]	Kb (Quadruplex DNA [2])	Kb (Quadruplex DNA [3])	Kb (Quadruplex DNA [4])	Kb (DNA)	Activity (HeLa [6])	Activity (Quadruplex DNA [7])	Activity (HeLa [9])	Kb (rRNA)	further results
CC1CCN(CCCN2/C(=C/c3cc(/C=C/c4ccc(O)cc4)[n+](C)c4ccccc34)Sc3ccccc32)CC1.[I-]	147 µM	550000 M⁻¹	–	–	–	–	–	–	–	–
C[n+]1c(/C=C/c2ccc(N(c3ccccc3)c3ccccc3)cc2)cc(/C=C2\Sc3ccccc3N2CCCN2CCOCC2)c2ccccc21.[I-]	70.7 µM	645000 M⁻¹	490000 M⁻¹	523000 M⁻¹	272000 M⁻¹	–	–	–	–	–
CN(C)c1ccc(Nc2c3ccc(NC(=O)CCN4CCCC4)cc3nc3cc(NC(=O)CCN4CCCC4)ccc23)cc1	–	–	–	–	–	Active	Active	Active	–	Activity (HeLa [5]): Active; Activity (Quadruplex DNA [8]): Active
C[n+]1c(/C=C/c2ccc(O)cc2)cc(/C=C2\Sc3ccccc3N2CCCN2CCOCC2)c2ccccc21.[I-]	167 µM	–	–	965000 M⁻¹	–	–	–	–	–	–
CC1CCN(CCCN2/C(=C/c3cc(/C=C/c4ccc(N(C)C)cc4)[n+](C)c4ccccc34)Sc3ccccc32)CC1.[I-]	105 µM	–	–	–	–	Active	Active	Active	840000 M⁻¹	IC50 (PC-3): 14.6 µM; IC50 (U-87 MG): 14.7 µM; Activity (Quadruplex DNA [10]): 165 nm; IC50 (MCF7): 12.6 µM; Activity (Quadruplex DNA [11]): 648 nm; Activity (Quadruplex DNA [12]): 0.317; IC50 (16HBE14o-): 34.8 µM; IC50 (HeLa [13]): 21.2 µM; IC50 (HepG2): 11 µM
CC1CCN(CCCN2/C(=C/c3cc(/C=C/c4ccc(N(c5ccccc5)c5ccccc5)cc4)[n+](C)c4ccccc34)Sc3ccccc32)CC1.[I-]	77.2 µM	907000 M⁻¹	722000 M⁻¹	785000 M⁻¹	154000 M⁻¹	–	–	–	–	–
C[n+]1c(/C=C/c2ccc(C#N)cc2)cc(/C=C2\Sc3ccccc3N2CCCN2CCOCC2)c2ccccc21.[I-]	83 µM	443000 M⁻¹	505000 M⁻¹	722000 M⁻¹	379000 M⁻¹	–	–	–	501000 M⁻¹	–
CSc1ccc(/C=C/c2cc(/C=C3\Sc4ccccc4N3CCCN3CCC(C)CC3)c3ccccc3[n+]2C)cc1.[I-]	98.4 µM	766000 M⁻¹	689000 M⁻¹	650000 M⁻¹	755000 M⁻¹	–	–	–	787000 M⁻¹	–
CC1CCN(CCCN2/C(=C/c3cc(/C=C/c4ccc(C#N)cc4)[n+](C)c4ccccc34)Sc3ccccc32)CC1.[I-]	82.7 µM	983000 M⁻¹	902000 M⁻¹	957000 M⁻¹	–	–	–	–	786000 M⁻¹	–
CSc1ccc(/C=C/c2cc(/C=C3\Sc4ccccc4N3CCCN3CCOCC3)c3ccccc3[n+]2C)cc1.[I-]	87.3 µM	486000 M⁻¹	325000 M⁻¹	301000 M⁻¹	657000 M⁻¹	inactive	inactive	inactive	764000 M⁻¹	IC50 (PC-3): 91.1 µM; IC50 (U-87 MG): 96.8 µM; IC50 (MCF7): 105 µM; IC50 (16HBE14o-): 58 µM; IC50 (HeLa [13]): 90.3 µM; IC50 (HepG2): 96.5 µM
